For data set [1], the system named is Escherichia coli. As to the kind of experiment: Induction of Escherichia coli supercoiled plasmid pBR322 DNA cleavage at 0.5 uM after 3 hrs at 37 degC using ethidium bromide by gel electrophoresis. In short, it runs like this: (§1)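 Supercoiled pBR322 (3.5 nM) incubated with agent at 0.5, 5 or 50 µM in BPE buffer pH 7.4 for 3 h at 37 °C. Agent diluted fresh in water from DMSO stock. Products resolved on 1% agarose gel in 1× TAE and stained with ethidium bromide. Controls on gel were supercoiled, EcoRI-linearised and open circular plasmid markers. Chlorambucil at 50 µM was the reference agent.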

Data set [2] has as its system Escherichia coli. As to the kind of experiment: Induction of Escherichia coli supercoiled plasmid pBR322 DNA cleavage at 50 uM after 24 hrs using ethidium bromide by gel electrophoresis. The gist of the method: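 Supercoiled pBR322 (3.5 nM) incubated with agent in BPE buffer pH 7.4 at ambient temperature for 24 h. Products resolved on 1% agarose gel in 1× TAE and stained with ethidium bromide. Supercoiled, linear and open circular plasmid markers were run alongside.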

The test system of data set [3] is Escherichia coli. As to the kind of experiment: Induction of Escherichia coli supercoiled plasmid pBR322 DNA cleavage at 50 uM after 3 hrs at 37 degC using ethidium bromide by gel electrophoresis. In short, it runs like this: as §1
For data set [4], the system named is Escherichia coli. As to the kind of experiment: Binding affinity to Escherichia coli supercoiled plasmid pBR322 DNA at 50 uM after 3 hrs at 37 degC using ethidium bromide by gel electrophoresis. The gist of the method:
(§2)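 Supercoiled pBR322 (3.5 nM) incubated with agent at 0.5, 5 or 50 µM for 3 h at 37 °C in bisphosphate–EDTA (BPE) buffer, pH 7.4; chlorambucil 50 µM as control. Dilutions freshly made in water from 8 mM DMSO stock. Forms resolved on 1% agarose in 1× TAE, ethidium bromide-stained; supercoiled, EcoRI-linearised and nicked open-circular plasmid as markers.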

Data set [5] can be described thus: Induction of alkylation of 5'-FAM-labeled scrambled duplex oligonucleotide DNA (unknown origin) at guanine residues at 5 to 50 uM after 24 hrs by sequencing gel analysis.
Data set [6] deals with Escherichia coli. The data set is described as follows: Induction of Escherichia coli supercoiled plasmid pBR322 DNA cleavage at 0.5 uM to 50 uM after 3 hrs at 37 degC using ethidium bromide by gel electrophoresis. The gist of the method:
as §2

Data set [7] has as its system Escherichia coli. The data set is described as follows: Binding affinity to Escherichia coli supercoiled plasmid pBR322 DNA at 50 uM after 24 hrs using ethidium bromide by gel electrophoresis. The gist of the method: (§3)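 Supercoiled pBR322 (3.5 nM) exposed to agent at 24 h at ambient temperature in BPE buffer, pH 7.4; chlorambucil as control. Supercoiled, open-circular and linear forms separated by 1% agarose electrophoresis in 1× TAE, ethidium bromide-stained, with supercoiled, linear (EcoRI-cut) and nicked plasmid controls.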

The test system of data set [8] is Escherichia coli. The data set is described as follows: Induction of Escherichia coli supercoiled plasmid pBR322 DNA cleavage at 0.5 uM to 50 uM after 24 hrs using ethidium bromide by gel electrophoresis. The gist of the method: as §3
A short description of data set [9]: Reactive aziridinium ion formation in distilled water assessed as electrophilic aziridinium formation at 80 uM at 37 degC after 15 mins by ESI-MS analysis. The conditions noted are these: buffer, 0.25 h. It is filed as physicochemical. The gist of the method: (§4)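 An 80 µM solution of agent in distilled water was kept at 37 °C. Aliquots were taken at 0, 15, 30, 45, 60 and 120 min, diluted with methanol and analysed by ESI-MS for hydroxyl-substituted and aziridinium ion species.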

A short description of data set [10]: Reactive aziridinium ion formation in distilled water assessed as dihydroxyl substituted product formation at 80 uM at 37 degC after 15 mins by ESI-MS analysis. It is filed as physicochemical. The conditions noted are these: buffer, 0.25 h. In short, it runs like this: as §4
For data set [11], the system named is Escherichia coli. As to the kind of experiment: Induction of Escherichia coli supercoiled plasmid pBR322 DNA cleavage at 5 uM after 3 hrs at 37 degC using ethidium bromide by gel electrophoresis. The gist of the method: as §1

SMILES strings stand for the structures. Activity calls are given as the source filed them. No cut-off for these calls is given here.

In the case of `CC1(C)CC(Cl)CN(CCCCCCN2CC(Cl)CC(C)(C)C2)C1` (stereo not drawn), the outcome in the data set on Escherichia coli [1] was Active.
In the case of `CC1(C)CC(Cl)CN(CCCCN2CC(Cl)CC(C)(C)C2)C1` (stereo not drawn), the outcome in the data set on Escherichia coli [1] was Active.
Consider `CC1(C)CC(Cl)CN(CCCN2CC(Cl)CC(C)(C)C2)C1` (stereo not drawn), for which the result in the data set on Escherichia coli [1] was Active.
Take `O=C(O)CCCc1ccc(N(CCCl)CCCl)cc1`: the result in the data set with Escherichia coli [2] and in the data set on Escherichia coli [3] was inactive.
In the case of `CC1(C)CC(Cl)CN(CCCC[C@@H](C(=O)Oc2cccc3ccccc23)N2CC(Cl)CC(C)(C)C2)C1` (stereo partly drawn), the outcome (in the data set with Escherichia coli [4]; in data set [5]; in the data set on Escherichia coli [7]) was Active. The outcome in the data set with Escherichia coli [6] was inactive.
`CC1(C)CC(Cl)CN(CCCC[C@@H](C(=O)OCc2ccccc2)N2CC(Cl)CC(C)(C)C2)C1` (stereo partly drawn): the result (in the data set on Escherichia coli [8]; in data set [5]; in the data set with Escherichia coli [6]) was Active.
Take `CC1(C)CC(Cl)CN(CCCC[C@@H](C(=O)OCCc2ccccc2)N2CC(Cl)CC(C)(C)C2)C1` (stereo partly drawn): the result (in the data set with Escherichia coli [8]; in data set [5]; with Escherichia coli [6]) was Active.
As to `COc1ccc(OC(=O)[C@H](CCCCN2CC(Cl)CC(C)(C)C2)N2CC(Cl)CC(C)(C)C2)c2ccccc12` (stereo partly drawn), the outcome (with Escherichia coli [4]; in data set [5]; in the data set with Escherichia coli [7]) was Active. For the same molecule, in the data set with Escherichia coli [6], the result was inactive.
For `CC1(C)CC(Cl)CN(CCCCCN2CC(Cl)CC(C)(C)C2)C1` (stereo not drawn), in the data set with Escherichia coli [1], the outcome was Active.
As for `COC(=O)[C@H](CCCCN1CC(Cl)CC(C)(C)C1)N1CC(Cl)CC(C)(C)C1` (stereo partly drawn), the result (in the data set with Escherichia coli [8]; in [5]; in the data set with Escherichia coli [6]; in the data set on Escherichia coli [11]) was Active. The result in data set [9] and in data set [10] was Active.
Turning to `CC1(C)CC(Cl)CN(CCCC[C@@H](C(=O)OCCCc2ccccc2)N2CC(Cl)CC(C)(C)C2)C1` (stereo partly drawn), in data set [5], the result was Active. Further, the result with Escherichia coli [6] was inactive.
